This note sets out measurements from ChEMBL document CHEMBL4808167, “Design, Synthesis, and Evaluation of Small Molecule Gαq/11 Protein Inhibitors for the Treatment of Uveal Melanoma” (J Med Chem, 2021).

Active and inactive are the calls of the source. No cut-off for these calls is given here.

Assay [1] is described as follows: Induction of apoptosis in human 921 cells assessed as early apoptotic cells at 15 uM after 48 hrs by Annexin-V-FITC/propidium iodide staining based flow cytometry (reference value: 3.39%). It counts as functional.
Assay [2] is described as follows: Induction of apoptosis in human MP41 cells assessed as necrotic cells at 30 uM after 48 hrs by Annexin-V-FITC/propidium iodide staining based flow cytometry (reference value: 0.11%). It counts as functional.
Assay [3] concerns 921. Kind of assay: Inhibition of colony formation in human 921 cells at 1 to 5 uM after 9 days by crystal violet staining based light microscopic analysis. Type of assay: functional, cell-based. As to conditions: dose 1-5 µM, time 9.0 day. The essentials: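 Cells seeded 4 × 10³/well, incubated overnight at 37 °C, 5% CO₂, then exposed to compound for 9 days until colonies visible, medium and inhibitor replaced every 3 days. Fixed in 4% paraformaldehyde 15 min, crystal violet-stained 30 min, colonies counted. Repeated twice.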

On to `CC[C@@H](C)[C@H](N)C(=O)N1CCn2cc(-c3ccccc3)nc2[C@@H]1CC1CCCCC1`, for which the results for the Activity in assay [1] and in assay [2] were 13.1% and 0.27%, respectively. The inhibition entry in assay [3] is “Active”.
